Reference: PubChem BioAssay AID588420 (The Scripps Research Institute Molecular Screening Center, 2011)
Active and inactive are the calls of the source.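 Rule for the calls: active = IC50 at or below 1 µM; inactive = the rest.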

Target: Protein-arginine deiminase type-4 (Homo sapiens) (UniProt Q9UM07)
Assay: recombinant human PAD4 inhibitors – biochemical, BAEE substrate, citrulline absorbance, 8-point 0-10 µM, late-stage follow-up (AID 588420)
Settings: recombinant PAD4, BAEE citrulline colorimetric absorbance
How it was run: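 Signal: absorbance at 540 nm; material: recombinant PAD4 enzyme; reagent: 10 mM BAEE; times: 15 min compound preincubation, then 15 min substrate reaction, 37 °C; measure: IC50 from fitted dose-response; dosing: 8 doses, 0–10 µM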

Chain of Protein-arginine deiminase type-4 (Homo sapiens) (Q9UM07 whole entry, looked up): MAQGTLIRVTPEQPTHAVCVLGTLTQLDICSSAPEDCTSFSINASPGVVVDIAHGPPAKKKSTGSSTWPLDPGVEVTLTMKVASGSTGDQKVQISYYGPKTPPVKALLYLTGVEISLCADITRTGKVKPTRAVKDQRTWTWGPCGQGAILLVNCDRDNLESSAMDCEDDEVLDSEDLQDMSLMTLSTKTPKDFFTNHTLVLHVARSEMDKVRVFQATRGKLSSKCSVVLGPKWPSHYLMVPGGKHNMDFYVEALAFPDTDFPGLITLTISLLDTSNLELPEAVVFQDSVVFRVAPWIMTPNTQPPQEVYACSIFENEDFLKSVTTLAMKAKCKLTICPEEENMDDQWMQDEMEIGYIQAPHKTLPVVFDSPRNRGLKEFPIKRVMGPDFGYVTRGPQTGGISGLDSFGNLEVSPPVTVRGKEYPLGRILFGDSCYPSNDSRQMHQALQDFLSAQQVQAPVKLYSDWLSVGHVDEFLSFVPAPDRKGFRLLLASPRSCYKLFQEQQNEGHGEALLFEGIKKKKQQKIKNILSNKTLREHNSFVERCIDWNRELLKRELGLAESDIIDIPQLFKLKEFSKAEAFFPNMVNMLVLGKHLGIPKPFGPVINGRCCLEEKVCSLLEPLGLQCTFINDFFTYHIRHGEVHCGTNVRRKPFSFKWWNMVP

IC50: inactive
SMILES: COC1=CC(=O)c2nc(C#N)ccc2C1=O
